Measured values taken from ChEMBL document CHEMBL4665899, “Exploring the Chemical Space of Benzothiazole-Based DNA Gyrase B Inhibitors” (ACS Med Chem Lett, 2020).
pIC50: −log10 of the molar value. Values after ≈ are worked out from the molar mass of the structure shown.

Legend:
[1] = Inhibition of Escherichia coli DNA topoisomerase 4 using supercoiled pNO1 plasmid DNA as substrate incubated for 30 mins by fluorescence assay
[2] = biological target: DNA gyrase (Escherichia coli, UniProt P0AES4+P0AES6); assay: Inhibition of Escherichia coli DNA gyrase using relaxed pNO1 plasmid DNA as substrate incubated for 30 mins by fluorescence assay; type: protein-complex assay
[3] = test system: Staphylococcus aureus; assay: Antibacterial activity against Staphylococcus aureus ATCC 29213 assessed as minimum inhibitory concentration required for >=90% inhibition of bacterial growth measured after 24 hrs by broth microdilution method; type: functional
In short: (§1)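 Strains were grown from cation-adjusted Mueller-Hinton agar slants into cation-adjusted MH broth at 37°C for 16-20 h at 100 rpm. Broth microdilution followed CLSI guidelines, with a final inoculum of 5×10^5 CFU/mL mixed 1:1 with compound in MH broth and incubated for 24 h at 37°C. Growth was read as A620 and expressed as percentage inhibition relative to untreated controls. Each plate included a ciprofloxacin positive control.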

[4] = test system: Enterococcus faecalis; assay: Antibacterial activity against Enterococcus faecalis ATCC 29212 assessed as minimum inhibitory concentration required for >=90% inhibition of bacterial growth after 24 hrs by broth microdilution method; type: functional; in short: as §1
[5] = test system: Escherichia coli; assay: Antibacterial activity against outer membrane impaired Escherichia coli JD17464 harboring lpxC mutant assessed as minimum inhibitory concentration required for >=90% inhibition of bacterial growth measured after 24 hrs by broth microdilution method; type: functional
[6] = test system: Pseudomonas aeruginosa; assay: Antibacterial activity against Pseudomonas aeruginosa ATCC 27853 assessed as minimum inhibitory concentration required for >=90% inhibition of bacterial growth measured after 24 hrs by broth microdilution method; type: functional; in short: as §1
[7] = biological target: DNA gyrase (Staphylococcus aureus, UniProt P0A0K8+P20831); assay: Inhibition of Staphylococcus aureus DNA gyrase using relaxed pNO1 plasmid DNA as substrate incubated for 30 mins by fluorescence assay; type: protein-complex assay
[8] = biological target: Topoisomerase IV (Staphylococcus aureus, UniProt P0C1S7+P0C1U9); assay: Inhibition of Staphylococcus aureus DNA topoisomerase 4 using supercoiled pNO1 plasmid DNA as substrate incubated for 30 mins by fluorescence assay; type: protein-complex assay
[9] = test system: Escherichia coli; assay: Antibacterial activity against efflux pump defective Escherichia coli JW5503 harbouring tolC mutant assessed as minimum inhibitory concentration required for >=90% inhibition of bacterial growth measured after 24 hrs by broth microdilution method; type: functional
[10] = biological target: Topoisomerase IV (Staphylococcus aureus) (UniProt P0C1U9+P0C1S7); assay: Inhibition of Staphylococcus aureus DNA topoisomerase 4 assessed as enzyme residual activity at 10 uM using supercoiled pNO1 plasmid DNA as substrate incubated for 30 mins by fluorescence assay relative to control; type: protein-complex assay
[11] = biological target: DNA gyrase (Staphylococcus aureus) (UniProt P0A0K8+P20831); assay: Inhibition of Staphylococcus aureus DNA gyrase assessed as enzyme residual activity at 10 uM using relaxed pNO1 plasmid DNA as substrate incubated for 30 mins by fluorescence assay relative to control; type: protein-complex assay
[12] = test system: Escherichia coli; assay: Antibacterial activity against Escherichia coli ATCC 25922 assessed as minimum inhibitory concentration required for >=90% inhibition of bacterial growth measured after 24 hrs by broth microdilution method; type: functional
In short: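 Cation-adjusted Mueller Hinton broth culture grown 16-20 h at 37°C with 100 rpm shaking. CLSI broth microdilution at a final inoculum of 5×10^5 CFU/mL, 8 concentrations from […], incubated 24 h at 37°C. A620 read and growth inhibition expressed as % of untreated controls. Ciprofloxacin positive control on every plate; n = 3.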

[13] = test system: Escherichia coli; assay: Inhibition of Escherichia coli DNA topoisomerase 4 assessed as enzyme residual activity at 10 uM using supercoiled pNO1 plasmid DNA as substrate incubated for 30 mins by fluorescence assay relative to control

Chain of DNA gyrase (Staphylococcus aureus, UniProt P0A0K8+P20831) (P0A0K8 whole entry): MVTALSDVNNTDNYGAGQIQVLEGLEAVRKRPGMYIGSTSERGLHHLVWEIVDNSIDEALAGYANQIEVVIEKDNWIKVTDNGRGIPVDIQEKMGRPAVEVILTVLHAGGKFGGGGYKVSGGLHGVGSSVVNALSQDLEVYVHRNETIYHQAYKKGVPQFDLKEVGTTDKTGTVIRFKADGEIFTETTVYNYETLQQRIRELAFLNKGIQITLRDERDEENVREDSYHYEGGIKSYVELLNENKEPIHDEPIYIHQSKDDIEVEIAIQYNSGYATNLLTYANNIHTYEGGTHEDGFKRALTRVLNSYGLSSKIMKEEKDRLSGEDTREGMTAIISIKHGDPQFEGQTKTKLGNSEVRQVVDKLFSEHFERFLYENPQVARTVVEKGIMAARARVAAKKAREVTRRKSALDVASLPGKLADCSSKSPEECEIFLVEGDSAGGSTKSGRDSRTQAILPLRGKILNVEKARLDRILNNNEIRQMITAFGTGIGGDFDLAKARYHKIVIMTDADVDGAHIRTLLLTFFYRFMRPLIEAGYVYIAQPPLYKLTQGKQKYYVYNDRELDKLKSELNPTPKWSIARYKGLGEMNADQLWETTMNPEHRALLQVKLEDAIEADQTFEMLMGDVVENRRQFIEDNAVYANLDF
Chain of DNA gyrase (Staphylococcus aureus, UniProt P0A0K8+P20831) (P20831 whole entry): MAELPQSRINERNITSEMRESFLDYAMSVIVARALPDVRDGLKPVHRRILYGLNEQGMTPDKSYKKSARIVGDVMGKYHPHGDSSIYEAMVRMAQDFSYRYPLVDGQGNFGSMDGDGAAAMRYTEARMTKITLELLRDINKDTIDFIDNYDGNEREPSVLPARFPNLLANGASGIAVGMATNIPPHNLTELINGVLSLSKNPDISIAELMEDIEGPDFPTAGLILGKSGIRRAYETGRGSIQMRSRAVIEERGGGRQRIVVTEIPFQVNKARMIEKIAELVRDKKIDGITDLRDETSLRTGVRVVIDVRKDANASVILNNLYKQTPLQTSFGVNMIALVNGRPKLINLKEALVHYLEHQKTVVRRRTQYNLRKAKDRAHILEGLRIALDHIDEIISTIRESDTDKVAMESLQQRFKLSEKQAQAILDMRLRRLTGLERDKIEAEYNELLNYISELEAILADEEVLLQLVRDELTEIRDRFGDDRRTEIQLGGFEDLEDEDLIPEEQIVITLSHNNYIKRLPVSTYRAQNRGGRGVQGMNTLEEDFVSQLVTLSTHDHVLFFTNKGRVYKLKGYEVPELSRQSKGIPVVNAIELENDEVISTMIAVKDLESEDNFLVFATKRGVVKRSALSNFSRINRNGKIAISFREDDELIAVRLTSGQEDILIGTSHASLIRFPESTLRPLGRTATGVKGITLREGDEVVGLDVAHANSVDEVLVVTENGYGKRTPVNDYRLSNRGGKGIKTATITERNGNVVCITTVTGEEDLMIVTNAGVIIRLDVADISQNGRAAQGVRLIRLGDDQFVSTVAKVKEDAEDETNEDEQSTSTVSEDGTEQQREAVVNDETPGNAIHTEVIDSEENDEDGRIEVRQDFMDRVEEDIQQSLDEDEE
Chain of Topoisomerase IV (P0C1U9 whole entry): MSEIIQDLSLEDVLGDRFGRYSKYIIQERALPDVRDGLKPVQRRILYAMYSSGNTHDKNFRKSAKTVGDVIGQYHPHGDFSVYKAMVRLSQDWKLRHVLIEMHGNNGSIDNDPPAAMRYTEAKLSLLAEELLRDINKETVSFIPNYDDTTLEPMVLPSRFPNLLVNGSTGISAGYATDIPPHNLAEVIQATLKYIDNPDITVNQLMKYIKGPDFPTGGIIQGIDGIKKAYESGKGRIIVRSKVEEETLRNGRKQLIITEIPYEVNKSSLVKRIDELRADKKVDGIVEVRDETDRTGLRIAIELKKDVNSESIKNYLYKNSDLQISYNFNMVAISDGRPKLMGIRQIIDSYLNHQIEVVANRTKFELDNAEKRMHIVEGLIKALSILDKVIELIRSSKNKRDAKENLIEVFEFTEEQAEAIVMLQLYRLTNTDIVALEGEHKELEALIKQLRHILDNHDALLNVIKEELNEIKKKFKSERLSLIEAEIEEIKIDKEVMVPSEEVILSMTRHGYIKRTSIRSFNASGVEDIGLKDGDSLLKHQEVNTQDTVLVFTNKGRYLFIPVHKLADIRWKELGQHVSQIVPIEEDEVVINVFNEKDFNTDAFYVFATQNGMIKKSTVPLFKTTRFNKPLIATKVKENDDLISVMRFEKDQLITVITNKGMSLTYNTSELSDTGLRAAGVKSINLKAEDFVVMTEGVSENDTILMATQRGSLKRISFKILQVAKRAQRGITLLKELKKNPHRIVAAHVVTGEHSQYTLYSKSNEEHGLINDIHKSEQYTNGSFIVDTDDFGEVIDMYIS
Chain of Topoisomerase IV (P0C1S7 whole entry): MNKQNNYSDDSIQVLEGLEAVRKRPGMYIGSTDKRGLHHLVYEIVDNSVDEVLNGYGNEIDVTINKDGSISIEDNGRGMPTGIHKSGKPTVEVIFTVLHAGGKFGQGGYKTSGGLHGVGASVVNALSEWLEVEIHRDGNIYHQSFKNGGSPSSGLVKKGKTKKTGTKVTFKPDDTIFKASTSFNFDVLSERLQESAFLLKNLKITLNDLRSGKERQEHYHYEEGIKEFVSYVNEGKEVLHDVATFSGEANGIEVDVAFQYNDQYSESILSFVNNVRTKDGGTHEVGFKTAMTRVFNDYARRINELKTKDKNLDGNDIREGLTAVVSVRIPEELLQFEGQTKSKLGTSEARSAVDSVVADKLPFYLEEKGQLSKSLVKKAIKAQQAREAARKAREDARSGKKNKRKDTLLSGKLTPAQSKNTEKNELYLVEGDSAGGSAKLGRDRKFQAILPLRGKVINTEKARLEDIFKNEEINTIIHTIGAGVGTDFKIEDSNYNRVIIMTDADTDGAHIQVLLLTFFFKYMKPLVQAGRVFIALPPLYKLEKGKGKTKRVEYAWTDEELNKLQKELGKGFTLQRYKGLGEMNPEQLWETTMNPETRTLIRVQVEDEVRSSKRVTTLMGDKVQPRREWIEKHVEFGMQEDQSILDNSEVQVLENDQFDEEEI
Chain of DNA gyrase (Staphylococcus aureus) (P0A0K8 2-644 limits assumed): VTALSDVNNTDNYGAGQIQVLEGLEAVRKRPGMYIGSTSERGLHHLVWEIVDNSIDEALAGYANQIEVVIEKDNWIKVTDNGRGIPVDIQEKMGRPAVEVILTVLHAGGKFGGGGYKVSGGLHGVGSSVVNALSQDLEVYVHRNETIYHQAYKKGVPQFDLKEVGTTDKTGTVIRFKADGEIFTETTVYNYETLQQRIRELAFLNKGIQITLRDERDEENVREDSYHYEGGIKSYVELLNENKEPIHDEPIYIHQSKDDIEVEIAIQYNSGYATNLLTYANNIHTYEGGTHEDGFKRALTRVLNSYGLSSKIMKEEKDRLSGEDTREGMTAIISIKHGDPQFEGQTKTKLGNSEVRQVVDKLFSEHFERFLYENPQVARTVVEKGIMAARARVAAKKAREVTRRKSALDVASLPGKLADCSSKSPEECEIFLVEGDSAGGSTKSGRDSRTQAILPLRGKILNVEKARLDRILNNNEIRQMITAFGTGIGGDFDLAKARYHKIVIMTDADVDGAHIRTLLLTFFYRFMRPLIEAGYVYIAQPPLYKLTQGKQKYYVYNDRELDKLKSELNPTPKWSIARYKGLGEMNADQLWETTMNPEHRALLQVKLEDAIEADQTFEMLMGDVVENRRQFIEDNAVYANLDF
Chain of DNA gyrase (Staphylococcus aureus) (P20831 whole entry partner): as the sequence (P20831 whole entry) above

| Compound | pIC50 [1] | pIC50 [2] | MIC [3] [µM] | MIC [4] [µM] | MIC [5] [µM] | MIC [6] [µM] | pIC50 [7] | pIC50 [8] | MIC [9] [µM] | Activity [10] [%] | Activity [11] [%] | MIC [12] [µM] | Activity [13] [%] |
| --- | --- | --- | --- | --- | --- | --- | --- | --- | --- | --- | --- | --- | --- |
| O=C(O)C(=O)Nc1ccc2nc(NC(=O)c3cc(Br)c(Br)[nH]3)[nH]c2c1 | 4.92 | 6.22 | > 50 | > 50 | > 50 | > 50 | 4.10 | 4.51 |  |  |  |  |  |
| CCOC(=O)C(=O)Nc1ccc2nc(NC(=O)c3cc(Br)c(Br)[nH]3)[nH]c2c1 |  | 5.40 | > 50 | > 50 | > 50 | > 50 |  |  | > 50 | 100 | 100 | > 50 | 100 |
| CCOC(=O)C(=O)Nc1ccc2nc(NC(=O)c3[nH]c(C)c(Cl)c3Cl)sc2c1 |  | 7.32 | > 50 | > 50 | > 50 | > 50 |  |  | 50 (≈ 22.1 µg/mL) | 100 | 100 | > 50 | 100 |
| Cc1[nH]c(C(=O)Nc2nc3ccc(NC(=O)CCNC(=O)OC(C)(C)C)cc3s2)c(Cl)c1Cl |  | 6.96 | > 50 | > 50 | > 50 | > 50 | 6.11 |  | > 50 | 100 |  | > 50 | 100 |
| COC(=O)CC(=O)Nc1nc2ccc(NC(=O)c3[nH]c(C)c(Cl)c3Cl)cc2s1 |  | 6.70 | > 50 | > 50 | > 50 | > 50 |  |  | 1.56 (≈ 0.688 µg/mL) | 48 | 59 | > 50 | 100 |
| Cc1[nH]c(C(=O)Nc2nc3ccc(NC(=O)CCN)cc3s2)c(Cl)c1Cl | 5.00 | 6.96 | > 50 | 12.5 (≈ 5.15 µg/mL) | > 50 | > 50 | 5.82 | 6.54 | 12.5 (≈ 5.15 µg/mL) |  |  | > 50 |  |
| O=C(O)c1cn(C2CC2)c2cc(N3CCNCC3)c(F)cc2c1=O [CIPROFLOXACIN] |  |  |  |  |  |  |  |  |  |  |  | 0.05 (≈ 0.0166 µg/mL) |  |
| Cc1[nH]c(C(=O)Nc2nc3ccc(NC(=O)CN)cc3s2)c(Cl)c1Cl |  | 6.55 | 25 (≈ 9.96 µg/mL) | 6.25 (≈ 2.49 µg/mL) | > 50 | > 50 | 6.42 |  | 3.13 (≈ 1.25 µg/mL) | 100 |  | > 50 | 100 |
| Cc1[nH]c(C(=O)Nc2ccc3nc(NC(=O)C(=O)O)sc3c2)c(Cl)c1Cl | 5.19 | 7.54 | > 50 | > 50 | > 50 | > 50 | 6.60 | 6.04 |  |  |  |  |  |
| CC(=O)Nc1ccc2nc(NC(=O)c3[nH]c(C)c(Cl)c3Cl)sc2c1 | 5.34 | 8.02 | > 50 | 3.13 (≈ 1.2 µg/mL) | > 50 | > 50 | 6.40 | 5.80 | 0.78 (≈ 0.299 µg/mL) |  |  | > 50 |  |
| COC(=O)CC(=O)Nc1ccc2nc(NC(=O)c3cc(Br)c(Br)[nH]3)[nH]c2c1 |  | 5.15 | > 50 | > 50 | > 50 | > 50 |  |  | > 50 | 100 | 100 | > 50 | 100 |
| O=C(O)C(=O)Nc1ccc2nc(NC(=O)c3cc(Br)c(Br)[nH]3)sc2c1 |  |  |  |  |  |  |  | 5.00 |  |  |  |  |  |
| Cc1[nH]c(C(=O)Nc2nc3ccc(N)cc3s2)c(Cl)c1Cl |  | 4.80 |  |  |  |  |  |  |  | 100 | 60 |  | 100 |
| CCOC(=O)C(=O)Nc1nc2ccc(NC(=O)c3[nH]c(C)c(Cl)c3Cl)cc2s1 |  | 6.54 | > 50 | > 50 | > 50 | > 50 |  |  | > 50 | 100 | 69 | > 50 | 100 |
| Cc1[nH]c(C(=O)Nc2nc3ccc(NC(=O)CNC(=O)OC(C)(C)C)cc3s2)c(Cl)c1Cl |  | 7.54 | > 50 | 3.13 (≈ 1.56 µg/mL) | > 50 | > 50 | 6.59 |  | 0.78 (≈ 0.389 µg/mL) | 100 |  | > 50 | 60 |
| O=C(O)CC(=O)Nc1ccc2nc(NC(=O)c3cc(Br)c(Br)[nH]3)[nH]c2c1 |  | 5.82 | > 50 | > 50 | > 50 | > 50 |  |  | > 50 | 100 | 100 | > 50 | 100 |
| Cc1[nH]c(C(=O)Nc2nc3ccc(NC(=O)c4ccncc4)cc3s2)c(Cl)c1Cl |  | 5.60 | > 50 | > 50 | > 50 | > 50 |  |  | > 50 | 100 | 100 | > 50 | 100 |
| Cc1[nH]c(C(=O)Nc2nc3ccc(NC(=O)C(=O)O)cc3s2)c(Cl)c1Cl | 7.12 |  | > 50 | > 50 | > 50 | > 50 |  | 6.54 |  |  |  |  |  |
| CC(=O)Nc1nc2ccc(NC(=O)c3[nH]c(C)c(Cl)c3Cl)cc2s1 |  | 7.18 | > 50 | > 50 | > 50 | > 50 | 4.45 |  | > 50 | 100 |  | > 50 | 100 |
| Cc1[nH]c(C(=O)Nc2nc3ccc(NC(N)=O)cc3s2)c(Cl)c1Cl | 5.28 | 7.59 | > 50 | > 50 | > 50 | > 50 | 5.89 | 5.24 | 1.56 (≈ 0.599 µg/mL) |  |  | > 50 |  |
